Some results are limits rather than exact numbers.

The subject of test [1] is A2780. Description: Cytotoxicity against ovarian carcinoma A2780/cis90 tumor cell lines. The class given is functional, cell-based, Homo sapiens.
The next test relates to HBL-100. As to the kind of experiment: Cytotoxicity against breast carcinoma HBL100 tumor cell lines. Type of test: functional, cell-based, Homo sapiens.
In test [2] the test system is A2780. Description: Cytotoxicity against ovarian carcinoma A2780/cis tumor cell lines. Type of test: functional, cell-based, Homo sapiens. An outline of the steps:
(§1)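 Cisplatin-sensitive A2780 cells and the A2780/cis resistant subline were exposed continuously for graded times (24, 48 and 72 h). IC50 was determined at each exposure time. The resistant subline had been derived by gradual cisplatin treatment.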

Another test concerns B16. As to the kind of experiment: Cytotoxicity against mouse melanoma B16 tumor cell lines. The class given is functional, cell-based.
Another test concerns ML-2. Description: Cytotoxicity against acute myelogenous leukemia ML-2 tumor cell lines. Type of test: functional, cell-based, Homo sapiens.
A further test concerns K562. Description: Cytotoxicity against chronic myelogenous leukemia K562 tumor cell lines. Type of test: functional, cell-based, Homo sapiens.
The next test relates to COR-L23. Description: Cytotoxicity against lung carcinoma COR-L23/CTR tumor cell lines. Type of test: functional, cell-based, Homo sapiens.
Another test deals with A-427. Description: Cytotoxicity against lung carcinoma A427 tumor cell lines. The class given is functional, cell-based, Homo sapiens.
The test system of test [3] is HT-29. Description: Cytotoxicity against colon cancer HT-29 tumor cell lines. Type of test: functional, cell-based, Homo sapiens.
The next test concerns KG-1. As to the kind of experiment: Cytotoxicity against chronic myelogenous leukemia KG-1 tumor cell lines. Type of test: functional, cell-based, Homo sapiens.
Test [4] concerns A2780. Description: Cytotoxicity against ovarian carcinoma A2780 tumor cell lines. The class given is functional, cell-based, Homo sapiens. The gist of the method:
as §1

The subject of another test is HCT-116. As to the kind of experiment: Cytotoxicity against colon cancer HCT116 tumor cell lines. The class given is functional, cell-based, Homo sapiens.
Test [5] has as its system HT-29. Description: Cytotoxicity against colon cancer HT29N tumor cell lines. Type of test: functional, cell-based, Homo sapiens.
Another test has as its system MCF7. Description: Cytotoxicity against breast carcinoma MCF-7 tumor cell lines. Type of test: functional, cell-based, Homo sapiens.

The term IC50 denotes the midpoint of a concentration-inhibition curve. The low end stands for inhibition by little substance, the high end for a need for much substance. With CISPLATIN, the IC50 in the test on A2780 [1] was more than 80 µM; with HBL-100, 63 µM; with A2780 [2] it was 40 µM; in the test on B16, more than 80 µM; in the test on ML-2, more than 80 µM; in the test on K562 it was more than 80 µM. For the same sequence, the IC50 was more than 80 µM in the test with COR-L23; 63 µM in the test with A-427; 50 µM in the test on HT-29 [3]; 48 µM with KG-1; 4 µM in the test with A2780 [4]; more than 80 µM in the test on HCT-116. Further, the IC50 in the test with HT-29 [5] is more than 80 µM; in the test on MCF7 it was 71 µM.
